For data set [1], the target named is T1, recombinant Bauhinia forficata lectin (BfL) (Bauhinia forficata, UniProt P86993).
T1 sequence (P86993 1-233): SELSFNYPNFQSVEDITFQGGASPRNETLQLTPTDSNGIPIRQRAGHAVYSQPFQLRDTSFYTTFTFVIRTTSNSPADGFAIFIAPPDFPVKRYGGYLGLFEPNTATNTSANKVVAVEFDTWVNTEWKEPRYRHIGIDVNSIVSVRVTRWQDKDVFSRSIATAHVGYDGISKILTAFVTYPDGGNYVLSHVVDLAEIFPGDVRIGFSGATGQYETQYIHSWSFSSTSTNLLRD
The data set can be described thus: glyco-antigen microarray binding of BfL, apparent Kd. The conditions noted are these: for RFUmax: carbohydrate array, maximum signal of the binding curve. In outline:
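His6-tagged lectin expressed in E. coli, refolded from inclusion bodies, and gel-filtered in 50 mM Hepes pH 7.5, 150 mM NaCl. Glycans on BSA or HSA (neoglycoproteins), some at high and low density. Arrays blocked overnight at 4 °C in 3% BSA TBS. Lectin dilutions in 1% BSA TBS with 2 mM CaCl2 and 0.05% Tween-20, duplicate wells, 2 h at 37 °C. Detected with anti-His then DyLight549 anti-mouse IgG. Fluorescence averaged, log2-transformed, apparent Kd fitted from binding curves.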

For another data set, the target named is T2, Ac-S-Ser(core 5)-S-G-18.
T2 sequence (peptide, N-terminal acetyl; core 5 (GalNAcα1-3GalNAcα1-) on the second residue (Ser)): SSSG
The data set can be described thus: peptide or protein array.

The next data set has as its target T3, Ac-S-Tn(Ser)-S-G - 04.
T3 sequence (peptide, N-terminal acetyl; Tn (GalNAc α-linked) on the second residue (Ser)): SSSG
The data set can be described thus: peptide or protein array.

Another data set deals with T4, Ac-S-Tn(Thr)-S-G - 04.
T4 sequence (peptide, N-terminal acetyl; Tn (GalNAc α-linked) on the second residue (Thr)): STSG
Nature of the data set: peptide or protein array.

The next data set has as its target T5, Ac-S-Thr(F1α)-S-G - 18.
T5 sequence (peptide, N-terminal acetyl; F1α (Galβ1-4GlcNAcβ1-6GalNAcα1-) on the second residue (Thr)): STSG
The data set can be described thus: peptide or protein array.

Data set [2] has as its target all forms of the Tn antigen (Tn glycopeptides, 55 array components). Nature of the data set: peptide or protein array.
The next data set addresses T6, Ac-A-Tn(Thr)-S-G - 05.
T6 sequence (peptide, N-terminal acetyl; Tn (GalNAc α-linked) on the second residue (Thr)): ATSG
Nature of the data set: peptide or protein array.

The target in data set [3] is ovine submaxillary mucin (ovine). The data set can be described thus: peptide or protein array.
For another data set, the target named is T7, Ac-S-Tn(Ser)-S-G - 22.
T7 sequence (peptide, N-terminal acetyl; Tn (GalNAc α-linked) on the second residue (Ser)): SSSG
Nature of the data set: peptide or protein array.

Data set [4] has as its system melanoma LOX IMVI cell line. The data set can be described thus: NCI-60 One Dose Assay. It counts as cell-based, human. The note with it: 1.85 μM, SRB assay, 5% serum, average of two experiments. In outline: (§1)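 Recombinant His-tagged test lectin, refolded from E. coli inclusion bodies, was gel-filtered into 50 mM Hepes pH 7.5, 150 mM NaCl before use. NCI DTP ran a one-dose screen at 1.85 μM following its published protocols. Read-out was SRB colorimetric total protein in non-lysed cells. Growth percent is relative to drug-free medium, averaged over two experiments.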

The test system of data set [5] is MCF7 human breast cancer cell line. The note with it: natural BfL from seeds; after 72 hours at 2.5 µM; cited from earlier work.
The next data set concerns rabbit erythrocytes. The note with it: natural BfL from seeds; cited from earlier work.
The test system of data set [6] is human erythrocytes originating from all blood types. The conditions noted are these: natural BfL from seeds; cited from earlier work.
Data set [7] deals with normal and several types of cancer cells. The conditions noted are these: natural BfL from seeds; cited from earlier work.
Data set [8] is described as follows: solubility of recombinant BfL. It counts as physicochemical. The essentials:
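Recombinant His6-tagged lectin was expressed in bacteria, recovered from inclusion bodies and refolded at 5 °C. It was then dialysed overnight against 50 mM Tris-HCl pH 7.5, 0.2 M NaCl, 1 mM CaCl2, and concentrated to 8-10 mg/ml at room temperature for storage at −80 °C. The preceding purification and refolding steps were run at 5 °C.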

Data set [9] has as its system human cancer cell lines of the NCI-60 panel. Nature of the data set: NCI-60 Human Tumor Cell Lines Screen, One Dose Assay. It counts as cell-based. The conditions noted are these: 1.85 μM. In outline: as §1
Data set [10] has as its target T8, recombinant Bauhinia forficata lectin (BfL-His6) (Bauhinia forficata, UniProt P86993 1-233).
T8 sequence: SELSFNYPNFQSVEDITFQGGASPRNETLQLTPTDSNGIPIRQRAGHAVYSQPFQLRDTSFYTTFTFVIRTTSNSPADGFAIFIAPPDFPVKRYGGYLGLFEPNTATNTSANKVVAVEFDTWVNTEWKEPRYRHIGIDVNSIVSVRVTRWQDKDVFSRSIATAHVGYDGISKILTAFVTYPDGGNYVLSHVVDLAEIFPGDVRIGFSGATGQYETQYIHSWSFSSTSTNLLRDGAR
Nature of the data set: peptide or protein array.

Where no end group is shown, it is not given here. The star is where a group is joined. αGalNAc = CC(=O)N[C@@H]1[C@@H](O)[C@@H](O)[C@@H](CO)O[C@@H]1*

Take “-G-V-T-S-A-P-D-T-R-P-A-P-G-S- Tn(Thr)-A-P-P-A (GVTSAPDTRPAPGST(αGalNAc)APPA; also: conjugated to albumin carrier (BSA or HSA)) [Muc1-Tn15]”: the RFUmax in data set [1] was found to be 17917 RFU.
Still for that read-out and setting: the figure for “Ac-S-Tn(Ser)-V-G-13: Tn glycopeptide on BSA or HSA, array component (Ac-SS(αGalNAc)VG; also: on BSA or HSA carrier)” is 17255 RFU.
The same measure, in the same setting: for “AzHex-P-D-Tn(Thr)-R-P-NH2-07: Tn glycopeptide on BSA or HSA, array component (AzHex-PDT(αGalNAc)RP-NH2; also: on BSA or HSA carrier)” the value was 15559 RFU; for GalNAcα1-3(Fucα1-2)Gal [BG-A -19], 15700 RFU.
GalNAcα1-3Gal [GalNAcα1-3Gal - 17]: in [1], the “binding of BfL on glycan microarray (in words)” value (“binding of BfL” for short) is reported as “strong binding” and the RFUmax is 17826 RFU.
In the case of “GalNAcα1-3GalNAcα1-Ser (Ac-SSSG; not fully specified (residue 2); also: on BSA or HSA carrier) [Ac-S-Ser(core 5)-S-G-18]”, in data set [1], the “binding of BfL” value was “good binder” and the RFUmax was 18580 RFU.
As for “GalNAcα1-3GalNAcβ1-3Galα1-4Galβ [Forssman Tetra-BSA - 13]”, in [1], the “binding of BfL” value is recorded as “strong binding” and the RFUmax amounted to 18518 RFU.
On the same counts, the results for GalNAcα1-6Galβ [GalNAcα1-6Galβ - 22] are “strong binding” and 19055 RFU.
For the molecule GalNAcβ1-3Galα1-3Galβ [iGb4], the “binding of BfL” value in [1] is on record as “strong binding”.
On to “GalNAcβ1-3Galα1-4Galβ1-4GlcNAcβ [Gb4 - 09]”, for which, in data set [1], the “binding of BfL” value is “strong binding” and the RFUmax is recorded as 14003 RFU. In addition, in data set [1] (read-out: App Kd, apparent Kd, multivalent avidity on carbohydrate array), the Kd is 0.68 nM.
Regarding GalNAcβ1-4Galβ [GA2di - 37], in [1], the “binding of BfL” value is reported as “strong binding” and the RFUmax amounted to 17241 RFU.
As to GalNAcβ1-4GlcNAcβ [LDN-Sp - 14], in data set [1], the “binding of BfL” value is listed as “strong binding” and the RFUmax is given as 18291 RFU.
In the case of “Galβ1-4GlcNAcβ1-6GalNAcα1-Thr (Ac-ST(Galβ1‑4GlcNAcβ1‑6GalNAcα1)SG; also: on BSA or HSA carrier) [Ac-S-Thr(F1α)-S-G - 18]”, the RFUmax in data set [1] was 17214 RFU.

B1: recombinant Bauhinia forficata lectin (BfL-His6) (natural protein)
chain: T8 sequence
Turning to B1, the Kd is 1.02 nM in the data set with Ac-S-Ser(core 5)-S-G-18; 0.75 nM with Ac-S-Tn(Ser)-S-G - 04; 0.71 nM with Ac-S-Tn(Thr)-S-G - 04; 2.51 nM with Ac-S-Thr(F1α)-S-G - 18; 0.4 to 1.2 nM in data set [2]; 0.63 nM with Ac-A-Tn(Thr)-S-G - 05. Also, the values for the Kd (in data set [3]; with Ac-S-Tn(Ser)-S-G - 22) were 10.7 nM and 0.65 nM, respectively.

B2: BfL: recombinant Bauhinia forficata lectin expressed in E. coli and refolded, non-glycosylated, C-terminal His6 tag, dimeric (protein)
chain: T8 sequence
modifications: left off: His6, C-terminal, kept
Broadly, the solubility is the concentration that dissolves in the medium under given conditions. Consider B2, for which the growth inhibition entry in data set [4] was “over 95%”. The inhibition of viability in data set [5] is on record as 35%. Also, the “concentration that agglutinates erythrocytes” value (in the data set on rabbit erythrocytes; in data set [6]) was not below 1 µg/mL each time. In addition, in data set [7], the “cytotoxicity (in words)” value is listed as “non-cytotoxic”. In data set [8] (5 °C, compared with room temperature), the “solubility (in words)” value is on record as “decreases”. Moreover, in data set [8] (room temperature), the solubility is 8000 to 10000 µg/mL. For the same molecule, in data set [9], the cytotoxic effects entry is “No cytotoxic effects”. The “growth inhibition, strong effect, five cell lines” value in data set [9] (observed for five cell lines of different cancers) is on record as more than 50%. Besides, the “cell lines not inhibited” value in [9] (share of the cell lines of the panel) is given as “About 50%”.
With Ac-APGST(αGalNAc)APPAG [Ac-A-P-G-S-Tn(Thr)-A-P-P-A-G-03], the Kd in [10] was 0.65 nM.
Still for that read-out and setting: the figure for AzHex-PDT(αGalNAc)RP-NH2 [AzHex-P-D-Tn(Thr)-R-P-NH2-07] is 1.25 nM.
